Calls of active or inactive are those of the source. No cut-off for these calls is given here.
What was measured:
[1] = test system: Rattus norvegicus; assay: Effect on glycogen content in skeletal muscle of fasted hyperglycemic Wistar rat assessed per gram of tissue at 10 mg/kg, po measured 3 hrs post dose (reference value: 8.6 +/- 1 mg/g of tissue); assay type: functional
[2] = test system: Rattus norvegicus; assay: Insulin secretagogue activity in fasted hyperglycemic Wistar rat assessed as insulin level at 10 mg/kg, po measured 30 mins post dose by ELISA method (reference value: 0.75 +/- 0.007 ng/mL); assay type: functional
[3] = test system: Rattus norvegicus; assay: Insulin secretagogue activity in fasted hyperglycemic Wistar rat assessed as insulinogenic index ratio at 10 mg/kg, po by ELISA method (reference value: 0.66 ng/mg); assay type: functional
Summary of the method: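 Serum insulin (ELISA) and glucose (glucose oxidase) were sampled from 0 to 60 min after oral glucose 4 g/kg plus compound 10 mg/kg gavage in fasted rats. Incremental areas under the curves were computed. Insulinogenic index = AUC insulin / AUC glucose over 0–60 min.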

[4] = test system: Rattus norvegicus; assay: Antihyperglycemic activity in fasted hyperglycemic Wistar rat assessed as serum glucose level at 10 mg/kg, po measured 30 mins post dose by oral glucose tolerance test (reference value: 190.15 +/- 1.77 mg/dL); assay type: functional
Summary of the method: (§1)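 Rats fasted at least 16 h (water free) were given glucose 4 g/kg by oral gavage; test compounds 10 mg/kg were gavaged in 0.3% Tween 80. Tail-vein blood was taken before dosing and at 15, 30, 60 and 180 min, then centrifuged. Serum glucose was measured by the glucose oxidase method. Six determinations per group, mean ± S.E.M.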

[5] = test system: Rattus norvegicus; assay: Antihyperglycemic activity in fasted hyperglycemic Wistar rat assessed as serum glucose level at 10 mg/kg, po measured 15 mins post dose by oral glucose tolerance test (reference value: 177.46 +/- 5.95 mg/dL); assay type: functional; summary of the method: as §1
[6] = test system: Rattus norvegicus; assay: Toxicity in fasted hyperglycemic Wistar rat assessed as LDH level at 10 mg/kg, po by spectrophotometry based LDH release assay (reference value: 75.63 +/- 7.08 IU/L); assay type: organism-based; design: dose 10 mg/kg, route oral; details: in vivo
[7] = test system: Rattus norvegicus; assay: Effect on glycogen content in liver of fasted hyperglycemic Wistar rat assessed per gram of tissue at 10 mg/kg, po measured 3 hrs post dose (reference value: 14.6 +/- 1.27 mg/g of tissue); assay type: functional
[8] = test system: Rattus norvegicus; assay: Insulin secretagogue activity in fasted hyperglycemic Wistar rat assessed as insulin level at 10 mg/kg, po measured 15 mins post dose by ELISA method (reference value: 2.84 +/- 0.002 ng/mL); assay type: functional
[9] = test system: Rattus norvegicus; assay: Antihyperglycemic activity in fasted hyperglycemic Wistar rat assessed as serum glucose level at 10 mg/kg, po measured 180 mins post dose by oral glucose tolerance test (reference value: 141.15 +/- 4.47 mg/dL); assay type: functional; summary of the method: as §1
[10] = test system: Rattus norvegicus; assay: Antihyperglycemic activity in fasted hyperglycemic Wistar rat assessed as serum glucose level at 10 mg/kg, po measured 60 mins post dose by oral glucose tolerance test (reference value: 182.55 +/- 6.95 mg/dL); assay type: functional; summary of the method: as §1
[11] = test system: Rattus norvegicus; assay: Insulin secretagogue activity in fasted hyperglycemic Wistar rat assessed as insulin level at 10 mg/kg, po measured 60 mins post dose by ELISA method (reference value: 0.59 +/- 0.004 ng/mL); assay type: functional
[12] = Effect on glucose uptake in Wistar rat soleus muscle assessed per mg of protein at 10 uM by liquid scintillation counting based [14C]-2-deoxy-D-glucose uptake assay (reference value: 0.16 +/- 0.03 nmol glucose/mg protein); assay type: functional
[13] = test system: Soleus muscle; assay: Stimulation of glucose uptake in Wistar rat soleus muscle assessed as glucose level per mg of protein at 100 uM by liquid scintillation counting based [14C]-2-deoxy-D-glucose uptake assay (reference value: 0.16 +/- 0.03 nmol glucose/mg protein); assay type: functional
[14] = test system: Soleus muscle; assay: Stimulation of glucose uptake in Wistar rat soleus muscle at 10 uM in presence of 100 nM PI-3K inhibitor wortmannin by liquid scintillation counting based [14C]-2-deoxy-D-glucose uptake assay; assay type: functional, tissue-based
Summary of the method: (§2)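 Rat soleus in Krebs-Ringer bicarbonate (37 °C, O2/CO2 95:5, pH 7.4). Inhibitor or modulator (wortmannin 100 nM, H89, PMA 100 nM or cycloheximide) was present through a 30 min preincubation and a 60 min incubation, with or without compound. 14C-2-deoxy-D-glucose was added during incubation only. Uptake by scintillation counting normalised to Lowry protein; n=4 of 3 independent experiments.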

[15] = test system: Soleus muscle; assay: Stimulation of glucose uptake in Wistar rat soleus muscle at 10 uM in presence of 10 uM PKA inhibitor H89 by liquid scintillation counting based [14C]-2-deoxy-D-glucose uptake assay; assay type: functional, tissue-based; summary of the method: as §2
[16] = Effect on glucose uptake in Wistar rat soleus muscle assessed per mg of protein at 1 uM by liquid scintillation counting based [14C]-2-deoxy-D-glucose uptake assay (reference value: 0.16 +/- 0.03 nmol glucose/mg protein); assay type: functional
[17] = test system: Soleus muscle; assay: Stimulation of glucose uptake in Wistar rat soleus muscle at 10 uM in presence of 100 nM PMA by liquid scintillation counting based [14C]-2-deoxy-D-glucose uptake assay; assay type: functional, tissue-based; summary of the method: as §2
[18] = test system: Soleus muscle; assay: Stimulation of glucose uptake in Wistar rat soleus muscle at 10 uM in presence of 350 uM cycloheximide by liquid scintillation counting based [14C]-2-deoxy-D-glucose uptake assay; assay type: functional, tissue-based; summary of the method: as §2
[19] = test system: Soleus muscle; assay: Increase in GLUT4 expression in Wistar rat soleus muscle membranes at 10 uM after 60 mins by immunofluorescence analysis; assay type: functional, cell membranes
Summary of the method: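 Soleus was taken after 60 min in vitro incubation, or 180 min after oral gavage at 10 mg/kg. Tissue was fixed in 4% paraformaldehyde, paraffin-embedded and cut at 5 µm, with citrate antigen retrieval. Sections were stained with mouse anti-GLUT4 (1:500, overnight) then Cy3 anti-mouse, with DAPI counterstain. GLUT4 distribution was assessed qualitatively.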

[20] = test system: Soleus muscle; assay: Increase in GLUT4 expression in Wistar rat soleus muscle at 20 uM after 60 mins in presence of 350 uM cycloheximide by polyacrylamide gel electrophoresis and immunoblotting analysis; assay type: functional, tissue-based
[21] = test system: Soleus muscle; assay: Increase in GLUT4 expression in Wistar rat soleus muscle at 20 uM after 60 mins by polyacrylamide gel electrophoresis and immunoblotting analysis; assay type: functional, tissue-based
[22] = test system: Soleus muscle; assay: Stimulation of protein synthesis in Wistar rat soleus muscle at 10 uM by liquid scintillation counting based 1-[U-14C]leucine incorporation assay; assay type: functional, tissue-based
Summary of the method: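 Soleus muscles from fasted rats were preincubated 30 min in Krebs-Ringer bicarbonate (O2/CO2 95:5, pH 7.4), then incubated 60 min with compound and L-[U-14C]leucine. The reaction was stopped with cold TCA (7% final). Incorporation was expressed as cpm/mg protein (Lowry); n=4 of 3 independent experiments.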

[23] = test system: Rattus norvegicus; assay: Increase in GLUT4 expression in soleus muscle membranes of Wistar rat at 10 mg/kg, po after 180 mins by immunofluorescence analysis; details: Membrane
[24] = molecular target: ATP-binding cassette sub-family C member 8 (Homo sapiens, UniProt Q09428); assay: Binding affinity to SUR1 (unknown origin)
ATP-binding cassette sub-family C member 8, sequence (Q09428 whole entry): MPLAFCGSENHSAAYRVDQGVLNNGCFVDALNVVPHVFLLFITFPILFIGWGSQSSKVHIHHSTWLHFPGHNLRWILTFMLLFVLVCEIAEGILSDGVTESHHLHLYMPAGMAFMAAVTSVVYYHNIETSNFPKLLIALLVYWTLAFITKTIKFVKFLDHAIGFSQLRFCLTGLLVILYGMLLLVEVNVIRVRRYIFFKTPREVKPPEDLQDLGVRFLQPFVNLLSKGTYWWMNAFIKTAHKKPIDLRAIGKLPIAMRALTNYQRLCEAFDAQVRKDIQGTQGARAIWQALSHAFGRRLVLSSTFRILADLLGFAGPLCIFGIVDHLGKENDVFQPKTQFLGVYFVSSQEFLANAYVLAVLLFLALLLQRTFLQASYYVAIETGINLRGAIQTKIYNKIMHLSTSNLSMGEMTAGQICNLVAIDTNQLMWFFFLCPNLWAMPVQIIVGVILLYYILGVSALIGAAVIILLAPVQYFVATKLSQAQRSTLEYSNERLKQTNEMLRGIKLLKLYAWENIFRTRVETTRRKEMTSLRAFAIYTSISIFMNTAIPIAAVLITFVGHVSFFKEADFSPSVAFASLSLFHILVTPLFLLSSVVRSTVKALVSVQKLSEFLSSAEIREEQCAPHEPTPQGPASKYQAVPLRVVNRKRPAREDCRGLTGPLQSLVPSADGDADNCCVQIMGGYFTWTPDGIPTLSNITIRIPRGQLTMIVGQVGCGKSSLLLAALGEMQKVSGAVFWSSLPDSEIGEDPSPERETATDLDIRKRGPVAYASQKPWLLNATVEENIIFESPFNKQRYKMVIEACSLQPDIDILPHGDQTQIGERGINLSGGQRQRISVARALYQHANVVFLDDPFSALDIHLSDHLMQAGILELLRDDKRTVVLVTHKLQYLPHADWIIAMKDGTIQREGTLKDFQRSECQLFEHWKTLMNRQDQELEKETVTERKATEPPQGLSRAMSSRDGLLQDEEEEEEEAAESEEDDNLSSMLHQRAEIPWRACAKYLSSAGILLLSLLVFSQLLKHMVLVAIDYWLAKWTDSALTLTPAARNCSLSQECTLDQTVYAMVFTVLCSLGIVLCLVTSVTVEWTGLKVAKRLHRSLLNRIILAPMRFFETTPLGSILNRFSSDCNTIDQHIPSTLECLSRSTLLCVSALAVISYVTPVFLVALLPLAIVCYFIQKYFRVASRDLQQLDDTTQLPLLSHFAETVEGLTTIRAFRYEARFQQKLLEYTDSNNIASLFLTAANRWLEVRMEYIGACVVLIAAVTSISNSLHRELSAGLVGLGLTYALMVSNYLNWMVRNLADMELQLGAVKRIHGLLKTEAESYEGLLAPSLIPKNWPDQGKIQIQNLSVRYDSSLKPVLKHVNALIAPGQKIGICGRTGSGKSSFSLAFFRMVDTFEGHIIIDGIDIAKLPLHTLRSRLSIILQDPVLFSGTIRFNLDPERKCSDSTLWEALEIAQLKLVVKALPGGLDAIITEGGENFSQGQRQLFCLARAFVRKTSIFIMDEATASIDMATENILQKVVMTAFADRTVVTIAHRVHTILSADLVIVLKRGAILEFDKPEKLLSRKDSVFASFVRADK

SMILES | Activity [1] | Activity [2] | Ratio [3] | Activity [4] | Activity [5] | Activity [6] | Activity [7] | Activity [8] | Activity [9] | Activity [10] | Activity [11] | also measured
COc1ccc(Cl)cc1C(=O)NCCc1ccc(S(=O)(=O)NC(=O)NC2CCCCC2)cc1 [GLYBURIDE] | 17.46 mg | 2.66 ng/mL | 1.98 ng/mg | 135.24 mg/dL | 140.49 mg/dL | 41.08 IU/L | 8.71 mg | 3.83 ng/mL | 124.28 mg/dL | 128.34 mg/dL | 2.46 ng/mL | 
O=S(=O)(NC(=S)Nc1ccccc1)c1ccc(CCNS(=O)(=O)c2cccs2)cc1 | 20.69 mg | 1.19 ng/mL | 1.06 ng/mg | 141.6 mg/dL | 150.23 mg/dL | 72.19 IU/L | 7.68 mg | 3.01 ng/mL | 139.26 mg/dL | 140.96 mg/dL | 1.46 ng/mL | Activity [12]: 0.3 nmol; Activity [13]: 0.32 nmol; Activity [14]: inactive; Activity [15]: inactive; Activity [16]: 0.35 nmol; Activity [17]: inactive; Activity [18]: inactive; Activity [19]: Active; Activity [20]: inactive; Activity [21]: Active; Activity [22]: Active; Activity [23]: Active
CC(C)c1cc(C(C)C)c(S(=O)(=O)NCCc2ccc(S(=O)(=O)NC(=S)Nc3ccccc3)cc2)c(C(C)C)c1 |  |  |  | 168.72 mg/dL | 149.51 mg/dL |  |  |  | 142.08 mg/dL | 152.76 mg/dL |  | 
O=S(=O)(NC(=S)Nc1ccccc1)c1ccc(CCNS(=O)(=O)c2cccc3cccnc23)cc1 | 9.93 mg | 1.36 ng/mL | 0.84 ng/mg | 160.22 mg/dL | 147.97 mg/dL | 71.3 IU/L | 11.33 mg | 2.26 ng/mL | 139.63 mg/dL | 140.08 mg/dL | 0.6 ng/mL | 
O=S(=O)(NCCc1ccc(S(=O)(=O)NC(=S)Nc2ccccc2)cc1)c1ccccc1 | 6.93 mg | 0.35 ng/mL | 0.31 ng/mg | 151.62 mg/dL | 146.02 mg/dL | 68.09 IU/L | 10.66 mg | 0.39 ng/mL | 134.44 mg/dL | 158.27 mg/dL | 0.78 ng/mL | 
COc1cc(NC(C)=O)c(Cl)cc1C(=O)NCCc1ccc(S(=O)(=O)NC(=O)NC2CCCCC2)cc1 |  |  |  |  |  |  |  |  |  |  |  | Kd [24]: 0.38 nM
O=S(=O)(NCCc1ccc(S(=O)(=O)NC(=S)Nc2ccccc2)cc1)c1ccc(F)cc1 |  |  |  | 165.7 mg/dL | 148.8 mg/dL |  |  |  | 146.4 mg/dL | 165.3 mg/dL |  | 
COc1ccc(S(=O)(=O)NCCc2ccc(S(=O)(=O)NC(=O)Nc3cccc4ccccc34)cc2)cc1 |  |  |  | 156.4 mg/dL | 155.68 mg/dL |  |  |  | 143.6 mg/dL | 157.9 mg/dL |  | 
COc1ccc(S(=O)(=O)NCCc2ccc(S(=O)(=O)NC(=S)Nc3ccccc3)cc2)cc1 | 7.24 mg | 0.7 ng/mL | 0.77 ng/mg | 144.75 mg/dL | 150.98 mg/dL | 108.01 IU/L | 104.25 mg | 2.75 ng/mL | 124.7 mg/dL | 154.79 mg/dL | 0.53 ng/mL | 
Cc1ccc(S(=O)(=O)NCCc2ccc(S(=O)(=O)NC(=S)Nc3ccccc3)cc2)cc1 |  |  |  | 157.14 mg/dL | 151.25 mg/dL |  |  |  | 152.6 mg/dL | 173.51 mg/dL |  | 
COc1ccc(S(=O)(=O)NCCc2ccc(S(=O)(=O)NC(=S)Nc3ccc(Cl)cc3)cc2)cc1 | 28.51 mg | 0.71 ng/mL | 0.72 ng/mg | 158.69 mg/dL | 141.45 mg/dL | 73.92 IU/L | 69.35 mg | 2.69 ng/mL | 139.54 mg/dL | 151.74 mg/dL | 0.52 ng/mL | 
CC1(C)C2CCC1(CS(=O)(=O)NCCc1ccc(S(=O)(=O)NC(=S)Nc3ccccc3)cc1)C(=O)C2 (stereo not given) |  |  |  | 160.61 mg/dL | 151.58 mg/dL |  |  |  | 149.35 mg/dL | 149.03 mg/dL |  | 
COc1cc(NC(=O)CO[C@H]2O[C@H](CO)[C@@H](O)[C@H](O)[C@H]2O)c(Cl)cc1C(=O)NCCc1ccc(S(=O)(=O)NC(=O)NC2CCCCC2)cc1 |  |  |  |  |  |  |  |  |  |  |  | Kd [24]: 2.08 nM
